# Rows were chosen to be rich in hits. Some 2.7% of all compounds tested hit in one or more screens of this group.
# ARFGAP1 inhibitor: inhibitors of rat ARFGAP1; Arfgap1-stimulated ARF1 GTP hydrolysis, GDP FP detection; inhibition, % at 16.5 µM; hit rate 0.26% among 360,000;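 active = inhibition above a per-plate limit, mean inhibition of low control wells plus 3 SD, cut at about 25% in these data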
#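 Material: truncated rat Arfgap1 GAP domain; Incubation: compound-enzyme preincubation 20 min, reaction 120 min, detection 60 min, 25 °C; Read-out: percent inhibition of Arfgap1-stimulated GTP hydrolysis; Technique: FP, GDP Alexa 633 tracer displaced from anti-GDP antibody, 620/688 nm; Controls: No-Arfgap1 wells (100%) versus DMSO full-reaction wells (0%); Replication: single well per compound.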
# PAFAH1B2 FP inh: blocks human PAF acetylhydrolase 1b catalytic subunit 2 | recombinant PAFAH1B2, FP-rhodamine activity probe, fluorescence polarization | hit rate 1.2% among 340,000 | inhibition, % at 3.39 µM;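 active = inhibition above the mean of all tested compounds plus 3 SD, cut at about 24% in these data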
# ASAP1 inh: ASAP1 ArfGAP inhibition. Q9ULH1. ASAP1-stimulated ARF1 GTP hydrolysis, GDP FP detection. inhibition, % at 16.5 µM. hit rate 0.19% among 360,000; in the data active = inhibition above about 25%
# Target sequence (Q9ULH1 325-724 limits assumed): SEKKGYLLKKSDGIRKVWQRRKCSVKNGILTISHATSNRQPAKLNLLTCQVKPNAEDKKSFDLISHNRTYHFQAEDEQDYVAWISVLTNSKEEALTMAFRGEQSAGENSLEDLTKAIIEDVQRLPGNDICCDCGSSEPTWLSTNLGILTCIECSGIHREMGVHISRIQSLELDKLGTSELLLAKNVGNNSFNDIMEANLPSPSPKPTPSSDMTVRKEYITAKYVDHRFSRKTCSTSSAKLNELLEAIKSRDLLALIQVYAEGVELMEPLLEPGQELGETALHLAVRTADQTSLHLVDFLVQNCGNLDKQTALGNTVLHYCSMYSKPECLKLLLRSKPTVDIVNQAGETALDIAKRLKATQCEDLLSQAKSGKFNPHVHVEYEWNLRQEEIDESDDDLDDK
# PAFAH1B3 FP inh: inhibitors of human PAFAH1B3 | Q15102 | recombinant PAFAH1B3, FP-rhodamine probe, fluorescence polarization | inhibition, % at 3.39 µM | hit rate 0.28% among 340,000 | AID 492972;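 active = inhibition above the screen-wide average of all tested compounds plus 3 SD, cut at about 25% in these data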
# PAFAH2 FP inh: inhibitors of human PAFAH2; hit rate 0.99% among 340,000; Q99487; recombinant PAFAH2, FP-rhodamine activity probe, fluorescence polarization; AID 492956; inhibition, % at 3.39 µM;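 active = inhibition above the mean over all tested compounds plus 3 SD, cut at about 30% in these data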;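 note: inhibitors block probe labeling of enzyme so polarization drops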
# pPAFAH FP inh: inhibitors of human plasma PAF acetylhydrolase (pPAFAH); AID 463082; hit rate 1.5% among 330,000; inhibition, % at 3.39 µM; recombinant pPAFAH, FP-rhodamine probe fluorescence polarization;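 active = inhibition above the mean inhibition across the screen plus 3 SD, cut at about 25% in these data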;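 note: inhibitors block binding of the rhodamine activity-based probe so polarization drops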
# PAFAH2 confirm: confirmation of human PAFAH2 inhibitors; shares compounds with PAFAH2 FP inh; recombinant PAFAH2, FP-rhodamine activity probe, fluorescence polarization; inhibition, % at 3.39 µM; hit rate 65% among 2,300; AID 493030;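 active = mean inhibition over three repeats above a set limit taken from the earlier primary screen, cut at about 30% in these data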;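 note: inhibitor blocks binding of rhodamine activity probe so polarization falls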
# A number is an active result; i = inactive; nt = no result given.
SMILES,ARFGAP1 inhibitor,PAFAH1B2 FP inh,ASAP1 inh,PAFAH1B3 FP inh,PAFAH2 FP inh,pPAFAH FP inh,PAFAH2 confirm
Cc1ccc(S(=O)(=O)NCCC(=O)Nc2ccncc2)cc1C,i,i,i,i,i,i,nt
CC(C)NS(=O)(=O)c1ccc(OCC(=O)N2CCN(c3ccccc3)CC2)cc1,i,i,i,i,i,i,nt
Cc1ccc(CO/N=C/c2c(O)cc(C)oc2=O)cc1,i,i,i,i,37,i,i
Cc1ccc(S(=O)(=O)Nc2c(O)c3ccccc3oc2=O)cc1C,i,i,i,i,43,i,i
O=C(COC(=O)c1ccc2c(c1)OCCO2)Nc1ccc(F)cc1,i,i,i,i,81,nt,82
COc1cc(C(=O)OCC(=O)NC2CCCCC2)cc2c1OCCO2,i,i,i,i,74,i,66
Cc1ccc(SCC(=O)OCC(=O)Nc2ccc3[nH]c(=O)[nH]c3c2)cc1C,i,i,i,i,i,i,nt
C[C@@H]1ON(C)[C@H]2C[C@H]3c4[nH]c5cccc(-c6ccc7c(c6)OCO7)c5c4CCN3C(=O)[C@@H]12,i,nt,i,nt,nt,nt,nt
CCOc1ccc(-c2nc3ccccc3c(=O)o2)cc1,i,i,i,i,54,i,60
COc1ccc(N)c2c1C(=O)c1ccccc1C2=O,i,i,i,i,i,i,nt
CC(NC(=O)COC(=O)C1CCCCC1)c1ccccc1 (stereo not drawn),i,i,i,i,36,i,i
COc1ccc(-c2cccc3c4c([nH]c23)[C@@H]2C[C@H]3[C@@H](C(=O)N2CC4)[C@H](C)ON3C)cc1,i,nt,i,nt,nt,nt,nt
Cc1onc(-c2ccccc2)c1-c1nc2ccccc2c(=O)o1,i,i,i,i,63,i,60
Cc1ccccc1CNC(=O)C(C)Sc1ccccc1 (stereo not drawn),i,nt,i,nt,nt,nt,nt
CC(C)CCNC(=O)C(c1ccncc1)N(Cc1cccs1)C(=O)Cn1nnc(-c2ccc(F)cc2)n1 (stereo not drawn),i,i,i,i,40,i,i
O=C(COC(=O)C1CC1)Nc1ncc(Cl)cc1Cl,i,i,i,i,30,i,i
Cc1cc(C)cc(C(=O)OCC(=O)NC2CCCC2)c1,i,i,i,i,43,i,i
COCCN1Cc2cc(C(=O)OC)c3c(c2C1=O)c1cc(OC)ccc1n3C(=O)c1ccccc1,i,nt,i,nt,nt,nt,nt
O=C(COC(=O)/C=C/c1ccccc1Cl)NC1CCCCCC1,i,i,i,i,72,i,75
COc1ccccc1-n1c(=O)c(C#N)c(-c2ccc([N+](=O)[O-])cc2)c2cc(C(=O)c3cc(F)ccc3O)cnc21,i,i,i,i,i,i,nt
Cc1cc(C(=O)NN=C2CC(=O)CC(C)(C)C2)c(C)o1,i,i,i,i,i,i,nt
Cc1ccc(S(=O)(=O)N2CCC(C)CC2)cc1[N+](=O)[O-],i,i,i,i,i,nt,nt
CCCCn1c(N)c(N(CC(C)C)C(=O)c2ccc(S(=O)(=O)N3CCCCCC3)cc2)c(=O)[nH]c1=O,i,i,i,i,i,i,nt
CC1CCCC(NC(=O)COC(=O)c2ccc3ncsc3c2)C1C (stereo not drawn),i,i,i,i,85,i,76
CC(CCC(=O)O)C1CCC2C3CC(O)C4CC(O)CC[C@]4(C)C3CCC12C (stereo partly drawn),i,i,i,i,i,nt,nt
SMILES,ARFGAP1 inhibitor,PAFAH1B2 FP inh,ASAP1 inh,PAFAH1B3 FP inh,PAFAH2 FP inh,pPAFAH FP inh,PAFAH2 confirm
CC(C)C[C@H]1COc2cccc(N3CCOCC3)c2S(=O)(=O)N1,i,nt,i,nt,nt,nt,nt
CC(C)NC(=O)COC(=O)c1ccc(NS(=O)(=O)c2ccc3c(c2)OCCO3)cc1,i,i,i,i,51,i,43
COc1ccc(C(=O)COC(=O)/C=C/c2ccc(S(=O)(=O)Nc3cccc(S(N)(=O)=O)c3)cc2)cc1,i,i,i,i,32,i,i
CC(NC(=O)COC(=O)C1CC1C)c1ccccc1 (stereo not drawn),i,i,i,i,33,i,30
O=C(CCc1[nH]c2ccccc2c1Sc1ccccc1)NCCO,i,i,i,i,37,i,i
Cc1ccc(C(=O)OCC(=O)c2ccc[nH]2)s1,i,i,i,i,35,i,31
O=C(O)CCc1ccc(-c2ccccc2)n1Cc1ccco1,i,i,i,i,i,i,nt
COc1cc(C(=O)OCC(=O)Nc2ccc(C)cc2)cc(OC)c1OC,i,i,i,i,31,i,i

# Screens from PubChem.
